Source: PubChem BioAssay
Hits are enriched below; roughly 4.6% of the tested compounds scored in any of these assays.
OX1R antag-1 – blocks the human orexin 1 receptor | O43613 | CHO/OX1R cells, Fluo-8 calcium fluorescence, orexin A | inhibition, % at 5 µM | 330,000 compounds, 0.43% hits | AID 434989;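 active means inhibition above its plate's threshold, mean inhibition of all tested compounds on the plate plus 3 SD, cut at about 37% in these data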;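 further: 0% = orexin A challenge wells and 100% = SB-334867-A antagonist wells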
TAAR1 ag – human TAAR1 agonism | Q96RJ0 | CHO RD-HGA16 TAAR1, Fluo-8 calcium fluorescence; vehicle wells 0%, saturating PEA agonist 100% | activation, % at 3 µM | 360,000 compounds, 0.99% hits;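 active means activation above the mean activation of all test compounds in the run plus 3 SD, cut at about 38% in these data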
Target sequence (Q96RJ0 whole entry, looked up): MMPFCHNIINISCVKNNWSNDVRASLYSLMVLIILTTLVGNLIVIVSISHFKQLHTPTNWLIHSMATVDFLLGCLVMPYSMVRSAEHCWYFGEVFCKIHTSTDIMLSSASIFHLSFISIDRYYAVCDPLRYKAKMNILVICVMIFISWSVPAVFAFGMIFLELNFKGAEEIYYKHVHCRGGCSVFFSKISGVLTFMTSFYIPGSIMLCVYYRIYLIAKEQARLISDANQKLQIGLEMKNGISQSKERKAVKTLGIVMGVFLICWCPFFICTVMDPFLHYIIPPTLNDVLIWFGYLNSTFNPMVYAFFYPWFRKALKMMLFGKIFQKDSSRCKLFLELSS
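System: CHO RD-HGA16 cells carrying human TAAR1 plus Gα16; Incubation: 17-24 h seeding, 75 min 37 °C dye, 30 min RT; Measured by: Fluo-8 fluorescence, 5 s baseline then 140 s kinetic read; Control set: DMSO and PEA EC100; Replication: single well for each compound.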
CHO parental Ca – counter-screen: ATP calcium response change in parental CHO cells. parental CHO-K1, ATP-induced calcium, Fluo-8 fluorescence. inhibition, % at 5.6 µM. 330,000 compounds, 0.63% hits. AID 463079;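 active means inhibition above that plate's mean sample inhibition plus 3 SD, cut at about 26% in these data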;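 further: 0% = ATP-challenged DMSO wells and 100% = DMSO wells without ATP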
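Test system: untransfected parental CHO cell line; also added: ATP stimulus; dosing: 5.6 µM, single dose; signal: calcium-sensitive Fluo-8 fluorescence; measure: percent inhibition of ATP-evoked calcium rise, normalized to controls; benchmarks: low control ATP plus DMSO, high control DMSO only; replication: one well per compound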
GPR7 antagonist – human neuropeptides B/W receptor 1 antagonism | GPR7-expressing cells, fluorescence antagonist assay | inhibition, % at 4.4 µM | 290,000 compounds, 1.1% hits; in the data active means inhibition above about 16%, passing the limit was not always enough;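 further: cells stimulated with the agonist NPW; 0% = agonist with vehicle and 100% = vehicle without agonist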
Target sequence (P48145 whole entry, looked up): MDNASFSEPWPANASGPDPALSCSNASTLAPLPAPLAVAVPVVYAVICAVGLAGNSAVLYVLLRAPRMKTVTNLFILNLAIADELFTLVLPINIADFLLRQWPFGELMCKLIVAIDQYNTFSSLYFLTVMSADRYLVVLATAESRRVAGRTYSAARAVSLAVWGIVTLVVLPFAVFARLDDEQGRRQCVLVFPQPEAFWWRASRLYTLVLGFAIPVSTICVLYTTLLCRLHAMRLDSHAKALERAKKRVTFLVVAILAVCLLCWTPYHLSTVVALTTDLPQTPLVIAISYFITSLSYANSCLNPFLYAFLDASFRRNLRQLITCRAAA
OX1R antag-2 – antagonists of human orexin 1 receptor (OX1R). OX1R-expressing cells, FRET antagonist read-out. inhibition, % at 6.6 µM. 330,000 compounds, 1.8% hits. AID 485270; in the data active means inhibition mostly above about 38%, no sharp cut-off; inactive means mostly below about 40%;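 further: 0% = agonist challenge alone and 100% = reference antagonist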
TAAR1 antagonist – antagonists of human TAAR1; 360,000 compounds, 1.5% hits; inhibition, % at 3 µM; Q96RJ0; CHO RD-HGA16 TAAR1, Fluo-8 calcium fluorescence, antagonist; AID 624466;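 active means inhibition above a per-plate cutoff, the mean inhibition of test compounds on that plate plus 3 SD, cut at about 49% in these data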;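 further: 0% = DMSO plus EC80 beta-PEA response and 100% = DMSO alone without agonist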
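Assay system: CHO-derived RD-HGA16 cells stably expressing human TAAR1 plus Gα16. Timing: 140 s kinetic read after compound, 140 s after agonist. Technique: kinetic Fluo-8 calcium fluorescence measurement. Measure: % inhibition of agonist calcium response.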
Numbers without * were called inactive.

`CC(=O)NC(c1cc(Cl)c2ccccc2c1O)C(C)C` (stereo unspecified) gave OX1R antag-1 0, TAAR1 ag 7, CHO parental Ca -8, OX1R antag-2 40* and TAAR1 antagonist -3.
For Cc1ccc(CN2CCC[C@]3(N[C@H](c4ccc(C(F)(F)F)cc4)[C@@H]4C(=O)N(C)C(=O)[C@@H]43)C2=O)cc1 the results were TAAR1 ag 1 and TAAR1 antagonist -14.
`CC(=O)Nc1ccccc1OCC(=O)c1cc(C)n(Cc2cccs2)c1C` gave OX1R antag-1 55*, TAAR1 ag 24, CHO parental Ca 48*, GPR7 antagonist 25*, OX1R antag-2 45 and TAAR1 antagonist 32.
CCN1/C(=C/c2ccc3cccc(C)c3[n+]2CC)Sc2ccccc21 was read as OX1R antag-1 100*, TAAR1 ag 25, CHO parental Ca 66*, GPR7 antagonist 34*, OX1R antag-2 32 and TAAR1 antagonist 29.
Screening Clc1cccc(CNc2nc(-c3cccnc3)nc3ccccc23)c1 returned TAAR1 ag 6, GPR7 antagonist 6 and TAAR1 antagonist 45.
Cc1ccc(-c2nn(-c3ccccc3)cc2/C=C/C(=O)Nc2nccs2)cc1 was read as OX1R antag-1 -1, TAAR1 ag 40*, CHO parental Ca -5, GPR7 antagonist -5, OX1R antag-2 7 and TAAR1 antagonist 46.
For C/C(=C1/C(=O)N(c2ccc([N+](=O)[O-])cc2)N=C1c1ccccc1)N(C)C the results were OX1R antag-1 18, CHO parental Ca 20, GPR7 antagonist 3 and OX1R antag-2 42*.
`Cc1cc(-n2c(C)cc(C(=O)CSc3ncnc4ccccc34)c2C)no1` gave OX1R antag-1 70*, TAAR1 ag 15, CHO parental Ca 66*, GPR7 antagonist -5, OX1R antag-2 47* and TAAR1 antagonist 45.
For O=c1[nH]c(=O)c2cc([N+](=O)[O-])cc([N+](=O)[O-])c2[nH]1 the results were OX1R antag-1 -14, TAAR1 ag 5, CHO parental Ca -7, GPR7 antagonist -4, OX1R antag-2 52* and TAAR1 antagonist -14.
For CCc1cccc(NC(=O)C2CC2c2ccccc2)c1 (stereo unspecified) the results were OX1R antag-1 -16, TAAR1 ag -1, CHO parental Ca -6, GPR7 antagonist 23, OX1R antag-2 7 and TAAR1 antagonist -2.
Screening NS(=O)(=O)c1ccc(NC(=O)COc2ccc(C(=O)c3ccc(F)cc3)cc2)cc1 returned OX1R antag-1 17, TAAR1 ag 5, CHO parental Ca 34*, GPR7 antagonist 2, OX1R antag-2 9 and TAAR1 antagonist 33.
Screening C=CCn1c(C)cc(C(=O)CSc2nc3ccccc3o2)c1C returned OX1R antag-1 41*, TAAR1 ag 2, CHO parental Ca 43*, GPR7 antagonist -6, OX1R antag-2 35 and TAAR1 antagonist 15.
`O=C(O)C1C2C=CC(C2)C1C(=O)NCCc1ccncc1` (stereo unspecified) gave OX1R antag-1 -5, TAAR1 ag 36, CHO parental Ca 1, GPR7 antagonist 21, OX1R antag-2 6 and TAAR1 antagonist -3.
`CC(C)c1cccc(-c2csc(C(O)c3ccc(F)c(F)c3)n2)c1` (stereo unspecified) gave TAAR1 ag 2 and TAAR1 antagonist 12.
Screening CN(C)c1c([N+](=O)[O-])cc2[nH]c(=O)[nH]c2c1[N+](=O)[O-] returned OX1R antag-1 9, TAAR1 ag 5, CHO parental Ca 1, GPR7 antagonist -8, OX1R antag-2 42* and TAAR1 antagonist 4.
For CC(C)C[C@@H](CSc1ccccc1)N1CCN(C)CCC1=O the results were OX1R antag-1 -10, TAAR1 ag 6, CHO parental Ca -11, GPR7 antagonist -2, OX1R antag-2 10 and TAAR1 antagonist -11.
Screening Cc1ccc(C(=O)N2CC(=O)Nc3ccc(C)cc3C2c2ccccc2)cc1 (stereo unspecified) returned TAAR1 ag 7, GPR7 antagonist -16 and TAAR1 antagonist -2.
Screening COc1ccc(NS(=O)(=O)c2cccc(C(=O)OCC(=O)Nc3cc(C)on3)c2)cc1 returned OX1R antag-1 -16, TAAR1 ag 6, CHO parental Ca -16, GPR7 antagonist 10, OX1R antag-2 28 and TAAR1 antagonist -1.
For Cc1nc2nc(SCC(=O)NCCCN3CCOCC3)nn2c(C)c1Cc1ccccc1 the results were OX1R antag-1 -26, TAAR1 ag 3, CHO parental Ca -20, GPR7 antagonist 3, OX1R antag-2 4 and TAAR1 antagonist -25.
For Cc1ccc(OCCCCN2CCCCC2)cc1 the results were TAAR1 ag 1, GPR7 antagonist -9 and TAAR1 antagonist -6.
For O=C1CCCN2N=C(SCC(=O)Nc3ccc(Cl)cc3)SC2=N1 the results were OX1R antag-1 -20, TAAR1 ag 39*, CHO parental Ca 3, GPR7 antagonist 9, OX1R antag-2 20 and TAAR1 antagonist -18.
`COc1ccccc1N1CCN(CC(=O)Nc2ccccc2C(=O)NCCc2ccccc2)CC1` gave OX1R antag-1 -14, TAAR1 ag 11, CHO parental Ca -16, OX1R antag-2 0 and TAAR1 antagonist 55*.
CC(=O)c1ccc(OCC(O)COc2ccc(C(C)=O)cc2)cc1 was read as OX1R antag-1 -13, TAAR1 ag -1, CHO parental Ca -1, GPR7 antagonist 5, OX1R antag-2 13 and TAAR1 antagonist 21.
For COc1ccc(NC(=O)Nc2ccc3c(c2)N(C)C(=O)CS3)cc1Cl the results were OX1R antag-1 44, TAAR1 ag 25, CHO parental Ca 31*, GPR7 antagonist -9, OX1R antag-2 46 and TAAR1 antagonist 63*.
Screening O=C(Nc1cccc(Cl)c1)Nc1csc([N+](=O)[O-])c1 returned OX1R antag-1 17, TAAR1 ag 5, CHO parental Ca 62*, GPR7 antagonist 14, OX1R antag-2 50* and TAAR1 antagonist 28.
COC(=O)CNC(=O)CN(c1ccc(OC)cc1OC)S(=O)(=O)c1ccccc1 was read as OX1R antag-1 7, TAAR1 ag 1, CHO parental Ca -13, OX1R antag-2 2 and TAAR1 antagonist 2.
For CCCCCOC(=O)Nc1nnc(CCCCC)s1 the results were OX1R antag-1 -35, TAAR1 ag 1, CHO parental Ca -21, GPR7 antagonist 19*, OX1R antag-2 7 and TAAR1 antagonist -1.
